Test results: ChEMBL document CHEMBL1146092, “Practical synthesis and evaluation of the biological activities of 1alpha,25-dihydroxyvitamin D3 antagonists, 1alpha,25-dihydroxyvitamin D3-26,23-lactams. Designed on the basis of the helix 12-folding inhibition hypothesis” (J Med Chem, 2006); call rule not given here

Experiments:
Vitamin D3 receptor = molecular target: T1, Vitamin D3 receptor (Homo sapiens, UniProt P11473); assay: Antagonist activity assessed by differentiation of 1,25-D3-induced HL60 cells; assay type: functional, cell-based; conditions: hl-60
T1 sequence (P11473 whole entry): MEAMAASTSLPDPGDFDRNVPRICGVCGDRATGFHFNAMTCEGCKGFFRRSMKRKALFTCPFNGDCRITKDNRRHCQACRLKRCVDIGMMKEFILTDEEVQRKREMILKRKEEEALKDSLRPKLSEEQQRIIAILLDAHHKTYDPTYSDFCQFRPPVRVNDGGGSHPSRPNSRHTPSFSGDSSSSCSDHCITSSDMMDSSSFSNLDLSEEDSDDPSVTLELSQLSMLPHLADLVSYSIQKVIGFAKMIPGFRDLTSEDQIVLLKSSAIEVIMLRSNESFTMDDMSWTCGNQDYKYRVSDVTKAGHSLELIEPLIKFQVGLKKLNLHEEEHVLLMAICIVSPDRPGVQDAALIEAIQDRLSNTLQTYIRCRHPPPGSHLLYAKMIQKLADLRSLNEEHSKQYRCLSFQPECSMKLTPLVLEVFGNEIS
Method in brief: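 HL-60 cells in RPMI-1640 with 10% heat-inactivated FBS, seeded at 3 × 10³ cells/mL. Cells were given graded test compound in ethanol plus 1,25-D3 as the inducer, then cultured 96 h at 37 °C in 5% CO2 with no medium change. NBT (0.1%) and TPA (100 ng/mL) were added at final concentrations for 25 min at 37 °C. NBT-positive cells were counted on cytospin smears, and IC50 was taken.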

[1] = molecular target: T2, Vitamin D3 receptor (Gallus gallus) (UniProt O42392); assay: Binding affinity to chick intestinal VDR relative to 1,25-D3
T2 sequence (whole entry): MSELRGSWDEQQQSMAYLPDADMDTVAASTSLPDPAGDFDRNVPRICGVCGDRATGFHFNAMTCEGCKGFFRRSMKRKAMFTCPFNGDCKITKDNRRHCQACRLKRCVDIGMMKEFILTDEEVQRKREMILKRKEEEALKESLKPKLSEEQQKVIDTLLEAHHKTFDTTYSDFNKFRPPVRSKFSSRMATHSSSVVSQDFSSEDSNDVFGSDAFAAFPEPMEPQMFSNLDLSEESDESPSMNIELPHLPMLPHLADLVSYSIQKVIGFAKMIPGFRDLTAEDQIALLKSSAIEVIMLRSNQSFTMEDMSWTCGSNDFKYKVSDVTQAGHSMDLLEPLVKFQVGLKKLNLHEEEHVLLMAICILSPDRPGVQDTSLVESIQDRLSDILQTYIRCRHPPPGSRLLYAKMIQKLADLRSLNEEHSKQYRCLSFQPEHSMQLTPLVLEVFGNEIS
Method in brief: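 Competitive binding: receptor solution was incubated with [26,27-methyl-³H]-1,25-D3 (15 000 dpm, 180 Ci/mmol) and graded test compound in ethanol for 60 min at 25 °C. It was then cooled to 4 °C and precipitated with 40% PEG 6000, and the pellet was spun at 2260g for 60 min at 4 °C. Pellet radioactivity was counted by liquid scintillation. Affinity is expressed relative to 1,25-D3 = 100.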

[2] = molecular target: T3, Vitamin D3 receptor (Homo sapiens) (UniProt P11473); assay: Inhibition of human VDR mediated transactivation of luciferase in COS7 cells; assay type: functional, cell-based; conditions: COS-7
T3 sequence (whole entry): T1 sequence (P11473 whole entry)

[3] = molecular target: T4, Vitamin D3 receptor (Rattus norvegicus) (UniProt P13053); assay: Inhibition of rat VDR mediated transactivation of luciferase in COS7 cells; assay type: functional, cell-based; conditions: COS-7
T4 sequence (whole entry): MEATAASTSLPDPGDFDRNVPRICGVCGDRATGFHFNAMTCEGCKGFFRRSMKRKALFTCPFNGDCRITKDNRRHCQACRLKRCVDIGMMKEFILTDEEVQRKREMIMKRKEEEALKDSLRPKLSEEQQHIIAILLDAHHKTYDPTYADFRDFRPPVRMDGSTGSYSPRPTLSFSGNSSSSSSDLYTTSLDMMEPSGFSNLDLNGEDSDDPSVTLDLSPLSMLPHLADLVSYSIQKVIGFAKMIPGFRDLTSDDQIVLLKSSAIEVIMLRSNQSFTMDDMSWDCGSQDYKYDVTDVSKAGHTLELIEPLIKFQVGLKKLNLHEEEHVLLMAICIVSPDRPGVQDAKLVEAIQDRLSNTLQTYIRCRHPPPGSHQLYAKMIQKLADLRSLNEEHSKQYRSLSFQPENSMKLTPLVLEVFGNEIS

IC50 (Vitamin D3 receptor)	Activity [1]	Activity [2]	Activity [3]	Compound
Not Active	0.3%			C=C1/C(=C\C=C2/CCC[C@@]3(C)C2CC[C@@H]3[C@H](C)C[C@@H]2C[C@@](C)(O)C(=O)N2Cc2ccc(OC)cc2)C[C@@H](O)C[C@@H]1O (stereo partly drawn)
Not Active	0.18%			C=C1/C(=C\C=C2/CCC[C@@]3(C)C2CC[C@@H]3[C@H](C)C[C@H]2C[C@@](C)(O)C(=O)N2Cc2ccccc2)C[C@@H](O)C[C@@H]1O (stereo partly drawn)
	8%			C=C1/C(=C\C=C2/CCC[C@@]3(C)C2CC[C@@H]3[C@H](C)C[C@H]2C[C@](C)(O)C(=O)N2CCc2ccccc2)C[C@@H](O)C[C@@H]1O (stereo partly drawn)
	2.2%			C=C1/C(=C\C=C2/CCC[C@@]3(C)C2CC[C@@H]3[C@H](C)C[C@H]2C[C@](C)(O)C(=O)N2Cc2ccc(OC)cc2)C[C@@H](O)C[C@@H]1O (stereo partly drawn)
Not Active	0.1%			C=C1/C(=C\C=C2/CCC[C@@]3(C)C2CC[C@@H]3[C@H](C)C[C@@H]2C[C@](C)(O)C(=O)N2Cc2ccc(OC)cc2)C[C@@H](O)C[C@@H]1O (stereo partly drawn)
Not Active	0.19%			C=C1/C(=C\C=C2/CCC[C@@]3(C)C2CC[C@@H]3[C@H](C)C[C@@H]2C[C@](C)(O)C(=O)N2CCc2ccccc2)C[C@@H](O)C[C@@H]1O (stereo partly drawn)
Not Active	0.25%			C=C1/C(=C\C=C2/CCC[C@@]3(C)C2CC[C@@H]3[C@H](C)C[C@@H]2C[C@@](C)(O)C(=O)N2Cc2ccccc2)C[C@@H](O)C[C@@H]1O (stereo partly drawn)
Not Active	0.25%			C=C1/C(=C\C=C2/CCC[C@@]3(C)C2CC[C@@H]3[C@H](C)C[C@@H]2C[C@](C)(O)C(=O)N2Cc2ccccc2)C[C@@H](O)C[C@@H]1O (stereo partly drawn)
Not Active	0.09%			C=C1/C(=C\C=C2/CCC[C@@]3(C)C2CC[C@@H]3[C@H](C)C[C@H]2C[C@@](C)(O)C(=O)N2Cc2ccc(OC)cc2)C[C@@H](O)C[C@@H]1O (stereo partly drawn)
	2.74%	Dose-dependent effect	Dose-dependent effect	C=C1/C(=C\C=C2/CCC[C@@]3(C)C2CC[C@@H]3[C@H](C)C[C@H]2C[C@](C)(O)C(=O)N2Cc2ccccc2)C[C@@H](O)C[C@@H]1O (stereo partly drawn)

The next lines start with the molecule.

Compound	IC50 (Vitamin D3 receptor)	Activity [1]	Activity [2]	Activity [3]
C=C1/C(=C\C=C2/CCC[C@@]3(C)C2CC[C@@H]3[C@H](C)C[C@@H]2C[C@@](C)(O)C(=O)N2CCc2ccccc2)C[C@@H](O)C[C@@H]1O (stereo partly drawn)	Not Active	0.51%		
C=C1/C(=C\C=C2/CCC[C@@]3(C)C2CC[C@@H]3[C@H](C)C[C@@H]2C[C@@](C)(O)C(=O)N2CCCc2ccccc2)C[C@@H](O)C[C@@H]1O (stereo partly drawn)	Not Active	0.19%		
C=C1/C(=C\C=C2/CCC[C@@]3(C)C2CC[C@@H]3[C@H](C)C[C@H]2C[C@@](C)(O)C(=O)N2CCCCc2ccccc2)C[C@@H](O)C[C@@H]1O (stereo partly drawn)	Not Active	0.09%		
C=C1/C(=C\C=C2/CCC[C@@]3(C)C2CC[C@@H]3[C@H](C)C[C@@H]2C[C@@](C)(O)C(=O)N2CCCCc2ccccc2)C[C@@H](O)C[C@@H]1O (stereo partly drawn)	Not Active	0.3%		
C=C1/C(=C\C=C2/CCC[C@@]3(C)C2CC[C@@H]3[C@H](C)C[C@H]2C[C@@](C)(O)C(=O)N2CCc2ccccc2)C[C@@H](O)C[C@@H]1O (stereo partly drawn)		0.34%		
C=C1/C(=C\C=C2/CCC[C@@]3(C)C2CC[C@@H]3[C@H](C)C[C@@H]2C[C@](C)(O)C(=O)N2CCCc2ccccc2)C[C@@H](O)C[C@@H]1O (stereo partly drawn)	Not Active	0.03%		
C=C1/C(=C\C=C2/CCC[C@@]3(C)C2CC[C@@H]3[C@H](C)C[C@@H]2C[C@](C)(O)C(=O)N2C(C)C)C[C@@H](O)C[C@@H]1O (stereo partly drawn)	Not Active	0.11%		
C=C1/C(=C\C=C2/CCC[C@@]3(C)C2CC[C@@H]3[C@H](C)C[C@H]2C[C@@](C)(O)C(=O)N2CCCc2ccccc2)C[C@@H](O)C[C@@H]1O (stereo partly drawn)	Not Active	0.09%		
C=C1/C(=C\C=C2/CCC[C@@]3(C)C2CC[C@@H]3[C@H](C)C[C@H]2C[C@](C)(O)C(=O)N2CCCc2ccccc2)C[C@@H](O)C[C@@H]1O (stereo partly drawn)		0.68%		
C=C1/C(=C\C=C2/CCC[C@@]3(C)C2CC[C@@H]3[C@H](C)C[C@H]2C[C@](C)(O)C(=O)N2C(C)C)C[C@@H](O)C[C@@H]1O (stereo partly drawn)		1.52%		
C=C1/C(=C\C=C2/CCC[C@@]3(C)C2CC[C@@H]3[C@H](C)C[C@@H]2C[C@@](C)(O)C(=O)N2C(C)C)C[C@@H](O)C[C@@H]1O (stereo partly drawn)	Not Active	0.14%		
C=C1/C(=C\C=C2/CCC[C@@]3(C)C2CC[C@@H]3[C@H](C)C[C@H]2C[C@](C)(O)C(=O)N2CCCCc2ccccc2)C[C@@H](O)C[C@@H]1O (stereo partly drawn)		5.24%		
C=C1/C(=C\C=C2/CCC[C@@]3(C)C2CC[C@@H]3[C@H](C)C[C@H]2C[C@@](C)(O)C(=O)N2C(C)C)C[C@@H](O)C[C@@H]1O (stereo partly drawn)	Not Active	0.14%		
C=C1/C(=C\C=C2/CCC[C@@]3(C)C2CC[C@@H]3[C@H](C)C[C@@H]2C[C@](C)(O)C(=O)N2CCCCc2ccccc2)C[C@@H](O)C[C@@H]1O (stereo partly drawn)	Not Active	0.1%		
